Results published in ChEMBL document CHEMBL2010776, “Synthesis and structure elucidation of novel fused 1,2,4-triazine derivatives as potent inhibitors targeting CYP1A1 activity” (Bioorg Med Chem, 2012).

Assays:
CYP1A1 = target: T1, CYP1A1 (Rattus norvegicus, UniProt P00185); experiment: Inhibition of CYP1A1 activity in rat liver microsomes using benzo[alpha]pyrene as substrate at 100 nmol after 10 mins by fluorescence analysis; parameters: species or system Microsome; conditions: probe benzo[alpha]pyrene
T1 sequence (P00185 whole entry): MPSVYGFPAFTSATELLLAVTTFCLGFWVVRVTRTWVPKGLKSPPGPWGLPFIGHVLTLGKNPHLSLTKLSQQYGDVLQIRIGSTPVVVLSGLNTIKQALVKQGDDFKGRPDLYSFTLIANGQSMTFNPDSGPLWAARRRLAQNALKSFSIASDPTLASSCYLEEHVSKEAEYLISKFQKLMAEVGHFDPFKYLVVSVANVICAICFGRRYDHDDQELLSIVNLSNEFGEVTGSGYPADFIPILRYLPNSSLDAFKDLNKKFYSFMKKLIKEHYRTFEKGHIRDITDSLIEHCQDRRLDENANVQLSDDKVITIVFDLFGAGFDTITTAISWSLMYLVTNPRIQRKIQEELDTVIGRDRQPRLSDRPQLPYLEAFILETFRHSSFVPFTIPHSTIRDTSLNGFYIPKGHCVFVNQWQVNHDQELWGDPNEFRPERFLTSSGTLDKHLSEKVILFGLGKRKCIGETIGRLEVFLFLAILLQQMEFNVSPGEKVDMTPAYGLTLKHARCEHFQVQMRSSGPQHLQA
Method in brief: (§1)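 AHH assay, 1 mL mix: 50 mM Tris–HCl pH 7.4, […], 100 nmol test compound, 0.1 mL microsomal protein (10 mg/mL) from PAH-induced rat liver (105,000 g pellet, resuspended in 0.1 M K phosphate pH 7.4). Started with 100 nmol benzo[a]pyrene, 37 °C 10 min, acetone stop; 3-OH-BaP hexane-extracted, fluorescence ex 396/em 522 nm; percent change in activity.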

Cytochrome P450 1A1 = target: T2, Cytochrome P450 1A1 (Rattus norvegicus, UniProt P00185); experiment: Inhibition of CYP1A1 activity in rat liver microsomes using benzo[alpha]pyrene as substrate after 10 mins by fluorescence analysis; parameters: species or system Microsome; method in brief: as §1
T2 sequence (P00185 whole entry): T1 sequence (P00185 whole entry)

Mus musculus [1] = experiment: Acute toxicity in mouse assessed as tolerability up to 350 mg/kg, po; type: organism-based; parameters: dose 350 mg/kg, route oral; conditions: in vivo
[2] = Toxicity in po dosed mouse; type: organism-based; conditions: in vivo
Mus musculus [3] = experiment: Acute toxicity in mouse assessed as tolerability up to 150 mg/kg, ip; type: organism-based; parameters: dose 150 mg/kg, route intraperitoneal; conditions: in vivo
Method in brief: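 Mice in groups of six; compound suspended in corn oil and given intraperitoneally at 1, 5, 10, 50 or 150 mg/kg; vehicle-only control group. Body weight recorded before dosing and on days 7 and 14 (termination).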

Structure (SMILES)	inhibition at 10 min (CYP1A1)	IC50 (Cytochrome P450 1A1)	Activity (Mus musculus [1])	LD50 [2]	Activity (Mus musculus [3])
CC(=O)N1N=C2N(N=C(Cc3ccccc3)C(=O)N2N(C(C)=O)C(C)=O)C1c1ccccc1 (stereo unspecified)	20.6%	24.2 nM			
Nn1c(N/N=C2\C(=O)Nc3ccccc32)nnc(Cc2ccccc2)c1=O	92.2%	5.42 nM	Non-toxic	> 350 mg/kg	Non-toxic
COc1ccc(Cc2nnc(N/N=C3\C(=O)Nc4ccccc43)n(N)c2=O)cc1	90.5%	5.53 nM	Non-toxic	> 350 mg/kg	Non-toxic
COc1ccc(CC2=NN3C(=NN(C(C)=O)C34C(=O)N(C(C)=O)c3ccccc34)N(N(C(C)=O)C(C)=O)C2=O)cc1 (stereo unspecified)	81.5%	61.4 nM	Non-toxic	> 350 mg/kg	Non-toxic
CC(=O)NN1C(=O)C(Cc2ccccc2)=NN2C1=NN(C(C)=O)C2(C)c1ccc(Cl)cc1 (racemic)	87.9%	5.69 nM	Non-toxic	> 350 mg/kg	Non-toxic

Now from value to compound, other results behind:

inhibition at 10 min (CYP1A1)	IC50 (Cytochrome P450 1A1)	Structure (SMILES)	Activity (Mus musculus [1])	LD50 [2]	Activity (Mus musculus [3])
57.6%	86.7 nM	COc1ccc(CC2=NN3C(=NN(C(C)=O)C3c3ccccc3)N(N(C(C)=O)C(C)=O)C2=O)cc1 (stereo unspecified)			
51.5%	9.71 nM	COc1ccc(C2N(C(C)=O)N=C3N2N=C(Cc2ccccc2)C(=O)N3N(C(C)=O)C(C)=O)cc1 (stereo unspecified)			
48.2%	10.4 nM	COc1ccc(CC2=NN3C(=NN(C(C)=O)C3(C)c3ccc(C)cc3)N(N(C(C)=O)C(C)=O)C2=O)cc1 (stereo unspecified)			
37.9%	13.2 nM	CC(=O)NN1C(=O)C(Cc2ccccc2)=NN2C1=NN(C(C)=O)C2(C)c1ccccc1 (stereo unspecified)			
59.8%	8.36 nM	COc1ccc(CC2=NN3C(=NN(C(C)=O)C3(C)c3ccccc3)N(NC(C)=O)C2=O)cc1 (stereo unspecified)			
75.6%	6.62 nM	CC(=O)NN1C(=O)C(Cc2ccccc2)=NN2C1=NN(C(C)=O)C2(C)c1ccc(C)cc1 (stereo unspecified)			
64.6%	7.74 nM	CC(=O)N1C(=O)C2(c3ccccc31)N(C(C)=O)N=C1N(N(C(C)=O)C(C)=O)C(=O)C(Cc3ccccc3)=NN12 (stereo unspecified)			
